# From ChEMBL document CHEMBL1152892, “Synthesis and biological evaluation of 3,6-disubstituted [1,2,4]triazolo[3,4-b][1,3,4]thiadiazole derivatives as a novel class of potential anti-tumor agents” (Eur J Med Chem, 2009)
# Activity calls are given as the source filed them. No cut-off for these calls is given here.
# Key:
# [1] = target: Cyclin-dependent kinase 1/cyclin B1 (Homo sapiens, UniProt P06493); assay: Inhibition of CDK1/Cyclin B; assay type: protein-complex assay
# [2] = Inhibition of CDK4/Cyclin D
# [3] = target: Cyclin-dependent kinase 2 (Homo sapiens, UniProt P24941); assay: Inhibition of CDK2/Cyclin A
# HOP-62 = assay: Cytotoxicity against human HOP62 cells after 48 hrs by sulforhodamine B assay; assay type: functional
# Summary of the method: (§1)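 NCI human tumor panel. Cells in RPMI 1640 with 5% FBS and 2 mM L-glutamine, 5000–40,000 cells/well by growth characteristics, 24 h preincubation at 37 °C. Compound added at time zero at five 10-fold dilutions, top concentration agent-dependent. Incubated 48 h (5% CO2, 100% humidity), then sulforhodamine B stain and plate-reader OD. GI50 and TGI are the concentrations giving 50% and total growth inhibition, in µM.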
# SNB-75 = assay: Cytotoxicity against human SNB75 cells after 48 hrs by sulforhodamine B assay; assay type: functional; summary of the method: as §1
# [4] = (§2) Cytotoxicity against human […] cells after 48 hrs by sulforhodamine B assay; assay type: functional; summary of the method: as §1
# OVCAR-4 = assay: Cytotoxicity against human OVCAR4 cells after 48 hrs by sulforhodamine B assay; assay type: functional; summary of the method: as §1
# BT-549 = assay: Cytotoxicity against human BT549 cells after 48 hrs by sulforhodamine B assay; assay type: functional; conditions: for GI50: BT-549, 48 h; summary of the method: as §1
# OVCAR-3 = assay: Cytotoxicity against human OVCAR-3 cells after 48 hrs by sulforhodamine B assay; assay type: functional; conditions: for GI50: OVCAR-3, 48 h; summary of the method: as §1
# HOP-92 = assay: Cytotoxicity against human HOP92 cells after 48 hrs by sulforhodamine B assay; assay type: functional; conditions: for GI50: HOP-92, 48 h; summary of the method: as §1
# Hs-578T = assay: (§3) Cytotoxicity against human Hs 578T cells after 48 hrs by sulforhodamine B assay; assay type: functional; summary of the method: as §1
# SF-539 = assay: Cytotoxicity against human SF539 cells after 48 hrs by sulforhodamine B assay; assay type: functional; summary of the method: as §1
# CAKI-1 = assay: Cytotoxicity against human Caki1 cells after 48 hrs by sulforhodamine B assay; assay type: functional; conditions: for GI50: CAKI-1, 48 h; summary of the method: as §1
# CCRF-CEM = assay: Cytotoxicity against human CCRF-CEM cells after 48 hrs by sulforhodamine B assay; assay type: functional; summary of the method: as §1
# NCI-H226 = assay: Cytotoxicity against human NCI-H226 cells after 48 hrs by sulforhodamine B assay; assay type: functional; conditions: NCI-H226, 48 h; summary of the method: as §1
# ACHN = assay: Cytotoxicity against human ACHN cells after 48 hrs by sulforhodamine B assay; assay type: functional; summary of the method: as §1
# KM12 = assay: Cytotoxicity against human KM12 cells after 48 hrs by sulforhodamine B assay; assay type: functional; summary of the method: as §1
# TK-10 = assay: Cytotoxicity against human TK10 cells after 48 hrs by sulforhodamine B assay; assay type: functional; summary of the method: as §1
# UACC-62 = assay: Cytotoxicity against human UACC62 cells after 48 hrs by sulforhodamine B assay; assay type: functional; summary of the method: as §1
# SF-268 = assay: Cytotoxicity against human SF268 cells after 48 hrs by sulforhodamine B assay; assay type: functional; summary of the method: as §1
# HCT-15 = assay: Cytotoxicity against human HCT15 cells after 48 hrs by sulforhodamine B assay; assay type: functional; summary of the method: as §1
# HCC 2998 = assay: Cytotoxicity against human HCC2998 cells after 48 hrs by sulforhodamine B assay; assay type: functional; summary of the method: as §1
# HCT-116 [5] = assay: Antitumor activity against human HCT116 cells xenografted in nude mouse; assay type: functional, cell-based
# HCT-116 [6] = assay: Cytotoxicity against human HCT116 cells after 48 hrs by sulforhodamine B assay; assay type: functional; conditions: for GI50: HCT-116, 48 h; summary of the method: as §1
# A498 = assay: Cytotoxicity against human A498 cells after 48 hrs by sulforhodamine B assay; assay type: functional; summary of the method: as §1
# MCF7 [7] = assay: Antitumor activity against human MCF7 cells assessed as cell growth at 10 uM after 48 hrs by sulforhodamine B assay; assay type: functional; conditions: MCF7, 48 h, read-out: Activity
# Summary of the method: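 NCI primary screen, single concentration 10^-5 M against MCF7, NCI-H460 and SF-268. Cells in RPMI 1640 with 5% FBS and 2 mM L-glutamine, seeded at 5000–40,000 cells/well by cell type, preincubated 24 h at 37 °C. Compound added at time zero, then 48 h incubation (5% CO2, 100% humidity). Growth read by sulforhodamine B optical density, reported as growth percentage.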
# MCF7 [8] = assay: Cytotoxicity against human MCF7 cells after 48 hrs by sulforhodamine B assay; assay type: functional; summary of the method: as §1
# SR = assay: Cytotoxicity against human SR cells after 48 hrs by sulforhodamine B assay; assay type: functional; summary of the method: as §1
# NCI-H322M = assay: Cytotoxicity against human NCI-H322M cells after 48 hrs by sulforhodamine B assay; assay type: functional; summary of the method: as §1
# RPMI8266 = assay: as §2; assay type: functional; summary of the method: as §1
# [9] = as §3; assay type: functional; summary of the method: as §1
# LOX IMVI = assay: Cytotoxicity against human LOXIMVI cells after 48 hrs by sulforhodamine B assay; assay type: functional; summary of the method: as §1
# Sequence of Cyclin-dependent kinase 1/cyclin B1 (P06493 whole entry): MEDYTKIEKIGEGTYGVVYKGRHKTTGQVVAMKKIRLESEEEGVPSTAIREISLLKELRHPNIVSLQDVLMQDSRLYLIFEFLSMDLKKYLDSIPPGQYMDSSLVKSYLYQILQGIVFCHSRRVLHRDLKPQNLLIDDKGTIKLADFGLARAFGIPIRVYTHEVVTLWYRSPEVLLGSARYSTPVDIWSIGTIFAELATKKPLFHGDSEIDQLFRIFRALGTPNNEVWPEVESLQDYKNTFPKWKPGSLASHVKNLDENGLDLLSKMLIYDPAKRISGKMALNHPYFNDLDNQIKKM
# Sequence of Cyclin-dependent kinase 1/cyclin B1 (P14635 whole entry, further chain): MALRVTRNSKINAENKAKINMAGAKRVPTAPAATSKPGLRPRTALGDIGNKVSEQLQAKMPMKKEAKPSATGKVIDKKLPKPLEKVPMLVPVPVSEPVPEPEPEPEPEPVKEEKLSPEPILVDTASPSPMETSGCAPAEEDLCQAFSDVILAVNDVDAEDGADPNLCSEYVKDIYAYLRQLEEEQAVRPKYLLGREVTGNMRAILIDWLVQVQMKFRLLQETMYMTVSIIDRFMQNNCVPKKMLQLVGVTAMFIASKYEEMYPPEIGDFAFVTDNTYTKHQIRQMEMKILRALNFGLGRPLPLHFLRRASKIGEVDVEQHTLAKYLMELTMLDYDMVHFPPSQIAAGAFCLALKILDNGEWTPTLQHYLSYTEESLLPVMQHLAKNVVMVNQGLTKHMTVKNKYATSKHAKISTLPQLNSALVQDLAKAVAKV
structure (smiles),measurement,setting,value
Cc1nnc2sc(NN)nn12,IC50,[1],22 µM
same,IC50,[2],> 120 µM
same,IC50,[3],11 µM
Clc1ccc(OCc2nnc3sc(SSc4nn5c(COc6ccc(Cl)cc6)nnc5s4)nn23)cc1,GI50,"HOP-62; HOP-62, 48 h",66.1 µM
same,pGI50,SNB-75,inactive
same,GI50,[4],44.7 µM
same,IC50,[1],11 µM
same,GI50,"OVCAR-4; OVCAR-4, 48 h",46.8 µM
same,GI50,BT-549,47.9 µM
same,GI50,OVCAR-3,35.5 µM
same,GI50,HOP-92,18.2 µM
same,pGI50,Hs-578T,inactive
same,pGI50,SF-539,inactive
same,GI50,CAKI-1,77.6 µM
same,GI50,CCRF-CEM,75.9 µM
same,IC50,[2],8 µM
same,GI50,NCI-H226,87.1 µM
same,pGI50,ACHN,inactive
same,pGI50,KM12,inactive
same,GI50,"TK-10; TK-10, 48 h",72.4 µM
same,GI50,"UACC-62; UACC-62, 48 h",44.7 µM
same,pGI50,SF-268,inactive
same,GI50,"HCT-15; HCT-15, 48 h",87.1 µM
same,GI50,"HCC 2998; HCC 2998, 48 h",16.2 µM
same,Activity,HCT-116 [5],inactive
same,pGI50,HCT-116 [6],inactive
same,IC50,[3],0.82 µM
same,GI50,"A498; A498, 48 h",28.8 µM
same,growth at 10 µM,MCF7 [7],147%
same,GI50,"MCF7 [8]; MCF7, 48 h",44.7 µM
same,GI50,SR,14.1 µM
c1ccc(CSc2nn3c(Cc4ccccc4)nnc3s2)cc1,IC50,[1],25 µM
same,IC50,[2],18 µM
same,IC50,[3],> 28 µM
Clc1ccc(OCc2nnc3sc(SCc4ccccc4)nn23)cc1,IC50,[1],> 120 µM
same,IC50,[2],37 µM
same,IC50,[3],> 28 µM
CCSc1nn2c(Cc3ccccc3)nnc2s1,IC50,[1],> 120 µM
same,IC50,[2],> 48 µM
same,IC50,[3],24 µM
CCSc1nn2c(C)nnc2s1,IC50,[1],> 120 µM
same,IC50,[2],14 µM
same,IC50,[3],11 µM
NNc1nn2c(COc3ccc(Cl)cc3)nnc2s1,IC50,[1],28 µM
same,IC50,[2],> 120 µM
same,IC50,[3],15 µM
S=c1[nH]c(=S)c2c(Cc3nn4c(COc5ccc(Cl)cc5)nnc4s3)n[nH]c2[nH]1,IC50,[1],29 µM
same,IC50,[2],> 48 µM
same,IC50,[3],37 µM
Sc1nn2c(COc3ccc(Cl)cc3)nnc2s1,pGI50,HOP-62,inactive
same,pGI50,NCI-H322M,inactive
same,pGI50,SNB-75,inactive
same,pGI50,RPMI8266,inactive
same,IC50,[1],0.9 µM
same,pGI50,OVCAR-4,inactive
same,GI50,BT-549,79.4 µM
same,GI50,OVCAR-3,81.3 µM
same,GI50,HOP-92,79.4 µM
same,GI50,[9],87.1 µM
same,pGI50,SF-539,inactive
same,pGI50,CAKI-1,inactive
same,GI50,CCRF-CEM,97.7 µM
same,GI50,NCI-H226,89.1 µM
same,pGI50,ACHN,inactive
same,pGI50,KM12,inactive
same,pGI50,TK-10,inactive
same,pGI50,UACC-62,inactive
same,pGI50,SF-268,inactive
same,pGI50,HCC 2998,inactive
same,GI50,HCT-116 [6],> 100 µM
same,pGI50,LOX IMVI,inactive
same,IC50,[3],0.4 µM
same,pGI50,A498,inactive
same,growth at 10 µM,MCF7 [7],0%
same,pGI50,MCF7 [8],inactive
same,GI50,SR,95.5 µM
Cc1nnc2sc(Cc3sc(N)nc3O)nn12,pGI50,HOP-62,inactive
same,GI50,NCI-H322M,87.1 µM
same,pGI50,SNB-75,inactive
same,IC50,[1],12 µM
same,pGI50,OVCAR-4,inactive
same,pGI50,BT-549,inactive
same,pGI50,OVCAR-3,inactive
same,pGI50,HOP-92,inactive
same,pGI50,Hs-578T,inactive
same,pGI50,SF-539,inactive
same,GI50,CAKI-1,63.1 µM
same,pGI50,CCRF-CEM,inactive
same,IC50,[2],12 µM
same,GI50,NCI-H226,77.6 µM
same,pGI50,ACHN,inactive
same,GI50,"KM12; KM12, 48 h",97.7 µM
same,pGI50,TK-10,inactive
same,pGI50,UACC-62,inactive
same,pGI50,SF-268,inactive
same,pGI50,HCT-15,inactive
same,pGI50,HCC 2998,inactive
same,GI50,HCT-116 [6],83.2 µM
same,pGI50,LOX IMVI,inactive
same,IC50,[3],0.25 µM
same,pGI50,A498,inactive
same,growth at 10 µM,MCF7 [7],130%
same,pGI50,MCF7 [8],inactive
same,pGI50,SR,inactive
Sc1nn2c(Cc3ccccc3)nnc2s1,IC50,[1],25 µM
same,IC50,[2],37 µM
same,IC50,[3],23 µM
Cc1nnc2sc(SSc3nn4c(C)nnc4s3)nn12,IC50,[1],6.8 µM
same,IC50,[2],11 µM
same,IC50,[3],23 µM
